The text below walks through data of ChEMBL document CHEMBL3259666, “Discovery of a neuroprotective chemical, (S)-N-(3-(3,6-dibromo-9H-carbazol-9-yl)-2-fluoropropyl)-6-methoxypyridin-2-amine [(-)-P7C3-S243], with improved druglike properties” (J Med Chem, 2014).

Broadly, the half-life is the time in which the quantity being followed falls by half. By IC50 is commonly meant the concentration that inhibits the measured activity by half.

The source made the active and inactive calls. No cut-off for these calls is given here.

Series [1] can be described thus: Half life in monkey liver microsomes. It is filed as ADME, Macaca mulatta. As to conditions: rhesus monkey.
In series [2] the test system is Mus musculus. As to the kind of experiment: Neuroprotective activity in substantia nigra of C57Bl/6 mouse neurogenesis model assessed as protection from MPTP-induced cell death in mature neurons at 1 mg/kg/day, ip bid administered for 21 days by immunohistochemical analysis relative to vehicle-treated control. It is filed as functional, organism-based. The method in brief: (§1)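 MPTP model in adult male C57Bl/6 mice, individually housed 1 week. MPTP free base 30 mg/kg/day IP for 5 days. From day 6 (24 h after the last MPTP dose), compound or vehicle given IP twice daily for 21 days. Mice were then perfused with 4% paraformaldehyde. SNc sectioned at 30 μm intervals and every fourth section stained for TH (DAB, hematoxylin counterstain). TH+ cells counted blinded; mean ± SEM, compared with vehicle + MPTP.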

Series [3] concerns Mus musculus. As to the kind of experiment: Neuroprotective activity in wild type C57BL/J6 mouse assessed as survival of newborn hippocampal neurons at 1 to 10 mg/kg/day, ip bid administered for 7 days by BrdU staining-based immunohistochemical analysis relative to vehicle-treated control. The format is functional, organism-based. An outline of the steps:
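Adult (12-week) wild-type C57BL/J6 mice. Compound given IP twice daily for 7 days, with BrdU 50 mg/kg/day IP. Perfused with 4% paraformaldehyde 24 h after the last BrdU dose. Anti-BrdU immunostaining after formamide/HCl unmasking. BrdU+ cells in the dentate gyrus SGZ counted in every fifth 40 μm section and normalised to dentate gyrus volume; mean ± SEM.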

The subject of series [4] is Mus musculus. As to the kind of experiment: Toxicity in C57Bl/6 mouse assessed as effect on weight up to 10 mg/kg/day, ip bid administered for 21 days. The format is organism-based. Also on record: route intraperitoneal. To be noted: in vivo, 504 h.
The test system of series [5] is Brain. Nature of the series: AUC in mouse brain at 20 mg/kg, ip by HPLC/MS/MS analysis. The format is ADME, organism-based. To be noted: in vivo. Also noted: dose 20 mg/kg, route intraperitoneal. An outline of the steps:
(§2)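 Mouse PK. Compound formulated in 5% DMSO/10% cremophor EL/85% D5W (pH 7.2) and given IV, IP or by oral gavage. Mice killed at varying times with CO2. Citrated plasma and PBS brain homogenate (3-fold volume) were protein-precipitated with acetonitrile containing 0.15% formic acid and analysed by HPLC/MS/MS against spiked blank standards. Noncompartmental analysis was used, with F = (AUCoral/AUCIV)×(DoseIV/Doseoral)×100%. Values are mean ± SEM.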

The test system of series [6] is Mus musculus. Nature of the series: Neuroprotective activity in wild type C57BL/J6 mouse assessed as survival of newborn hippocampal neurons at 10 uM, icv administered for 7 days by BrdU staining-based immunohistochemical analysis relative to vehicle-treated control. It is filed as functional, organism-based. An outline of the steps:
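Adult (12 week old) C57BL/J6 mice, environmentally deprived; compound infused via osmotic minipump into left lateral ventricle at 0.5 μL/h for 7 days. BrdU IP 50 mg kg–1 day–1 for 6 days during infusion; perfusion 24 h after last BrdU. BrdU+ cells in SGZ/dentate gyrus of contralateral hemisphere counted in every fifth 40 μm section, normalized to dentate gyrus volume; mean ± SEM.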
(In general: Incorporation of labelled thymidine or its analogues reports DNA synthesis.)

The subject of series [7] is Brain. Nature of the series: Bioavailability in mouse brain at 10 mg/kg, ip by HPLC/MS/MS analysis. The format is ADME, organism-based. To be noted: in vivo. The method in brief: as §2
For series [8], the system named is Brain. As to the kind of experiment: AUC in mouse brain at 10 mg/kg, iv by HPLC/MS/MS analysis. Also on record: dose 10 mg/kg, route intravenous. It is filed as ADME, organism-based. To be noted: in vivo. An outline of the steps:
as §2

Series [9] can be described thus: Half life in mouse at 10 mg/kg, ip by HPLC/MS/MS analysis. The format is ADME, organism-based. Also noted: dose 10 mg/kg, route intraperitoneal. To be noted: in vivo. The method in brief:
as §2

Series [10] concerns Hepatocyte. Nature of the series: Half life in mouse hepatocytes. The format is ADME, cell-based.
A short description of series [11]: Half life in mouse at 10 mg/kg, iv by HPLC/MS/MS analysis. It is filed as ADME, organism-based. Also on record: dose 10 mg/kg, route intravenous. As to conditions: in vivo. The method in brief:
as §2

In series [12] the test system is Mus musculus. Nature of the series: Neuroprotective activity in wild type C57BL/J6 mouse assessed as survival of newborn hippocampal neurons at 0.1 to 10 uM, icv administered for 7 days by BrdU staining-based microscopy relative to vehicle-treated control. The format is functional, organism-based. The method in brief:
(§3)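 Adult (12-week) wild-type C57BL/J6 mice. Compound infused ICV into the left lateral ventricle by osmotic minipump at 0.5 μL/h for 7 days, with BrdU 50 mg/kg/day IP for 6 days. Perfused 24 h after the last BrdU dose. BrdU antigen unmasked (formamide/SSC at 65 °C, then 2 M HCl); anti-BrdU staining. BrdU+ cells in the contralateral dentate gyrus SGZ counted in every fifth 40 μm section and normalised to dentate gyrus volume.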

In series [13] the test system is Mus musculus. Nature of the series: Toxicity in C57Bl/6 mouse assessed as effect on behavior up to 10 mg/kg/day, ip bid administered for 21 days. Also noted: route intraperitoneal. The format is organism-based. To be noted: in vivo, 504 h.
The subject of series [14] is Plasma. Nature of the series: Bioavailability in mouse plasma at 10 mg/kg, ip by HPLC/MS/MS analysis. It is filed as ADME, organism-based. To be noted: in vivo. The method in brief: as §2
Series [15] has as its system Brain. As to the kind of experiment: Bioavailability in mouse brain at 20 mg/kg, po by HPLC/MS/MS analysis. The format is ADME, organism-based. To be noted: in vivo. An outline of the steps:
as §2

The nature of series [16]: Half life in mouse at 20 mg/kg, ip by HPLC/MS/MS analysis. It is filed as ADME, organism-based. Also noted: dose 20 mg/kg, route intraperitoneal. To be noted: in vivo. An outline of the steps: as §2
Series [17] concerns Liver microsome. As to the kind of experiment: Half life in human liver microsomes. It is filed as ADME.
The test system of series [18] is Brain. As to the kind of experiment: Bioavailability in mouse brain at 20 mg/kg, ip by HPLC/MS/MS analysis. The format is ADME, organism-based. As to conditions: in vivo. An outline of the steps: as §2
For series [19], the system named is Brain. As to the kind of experiment: AUC in mouse brain at 20 mg/kg, po by HPLC/MS/MS analysis. It is filed as ADME, organism-based. Also on record: dose 20 mg/kg, route oral. As to conditions: in vivo. The method in brief: as §2
Series [20] relates to Brain. Nature of the series: AUC in mouse brain at 10 mg/kg, ip by HPLC/MS/MS analysis. It is filed as ADME, organism-based. Also noted: dose 10 mg/kg, route intraperitoneal. As to conditions: in vivo. An outline of the steps:
as §2

The subject of series [21] is Liver. As to the kind of experiment: Half life in mouse liver microsomes. It is filed as ADME.
Series [22] concerns Mus musculus. As to the kind of experiment: Neuroprotective activity in substantia nigra of C57Bl/6 mouse neurogenesis model assessed as protection from MPTP-induced cell death in mature neurons at 10 mg/kg/day, ip bid administered for 21 days by immunohistochemical analysis relative to vehicle-treated control. The format is functional. As to conditions: route intraperitoneal. An outline of the steps: as §1

Series [23] relates to Liver microsome. As to the kind of experiment: Half life in dog liver microsomes. The format is ADME, Canis lupus familiaris. For orientation: Microsomes from liver hold many membrane-bound enzymes, among them those of drug oxidation.
Series [24] relates to Liver microsome. As to the kind of experiment: Half life in rat liver microsomes. It is filed as ADME.
For series [25], the system named is Mus musculus. Nature of the series: Neuroprotective activity in wild type C57BL/J6 mouse assessed as survival of newborn hippocampal neurons at 10 uM, icv administered for 7 days by BrdU staining-based microscopy relative to vehicle-treated control. The format is functional, organism-based. The method in brief:
as §3

In series [26] the test system is Plasma. Nature of the series: Bioavailability in mouse plasma at 20 mg/kg, po by HPLC/MS/MS analysis. The format is ADME, organism-based. To be noted: in vivo. The method in brief: as §2
For series [27], the system named is Plasma. Nature of the series: Bioavailability in mouse plasma at 20 mg/kg, ip by HPLC/MS/MS analysis. The format is ADME, organism-based. As to conditions: in vivo. An outline of the steps: as §2
Series [28] is described as follows: Half life in mouse at 20 mg/kg, po by HPLC/MS/MS analysis. Also on record: dose 20 mg/kg, route oral. It is filed as ADME, organism-based. To be noted: in vivo. The method in brief: as §2
Series [29] deals with Mus musculus. Nature of the series: Toxicity in C57Bl/6 mouse assessed as effect on appearance up to 10 mg/kg/day, ip bid administered for 21 days. It is filed as organism-based. Also noted: route intraperitoneal. To be noted: in vivo, 504 h.
Series [30] has as its system Mus musculus. Nature of the series: Toxicity in C57Bl/6 mouse assessed as effect on appearance up to 40 mg/kg/day, ip bid administered for 21 days. It is filed as organism-based. Also on record: route intraperitoneal. As to conditions: in vivo, 504 h.
For series [31], the target named is Translocator protein (Homo sapiens, UniProt P30536). Nature of the series: Inhibition of TSPO (unknown origin).
For series [32], the system named is Mus musculus. As to the kind of experiment: Toxicity in C57Bl/6 mouse assessed as effect on behavior up to 40 mg/kg/day, ip bid administered for 21 days. The format is organism-based. Also noted: route intraperitoneal. To be noted: in vivo, 504 h.
The subject of series [33] is Mus musculus. As to the kind of experiment: Toxicity in C57Bl/6 mouse assessed as effect on weight up to 40 mg/kg/day, ip bid administered for 21 days. Also on record: route intraperitoneal. It is filed as organism-based. As to conditions: in vivo, 504 h.
Series [34] concerns Mus musculus. Nature of the series: Neuroprotective activity in substantia nigra of C57Bl/6 mouse neurogenesis model assessed as protection from MPTP-induced cell death in mature neurons at 5 mg/kg/day, ip bid administered for 21 days by immunohistochemical analysis relative to vehicle-treated control. It is filed as functional, organism-based. The method in brief: as §1

Sequence of Translocator protein (P30536 whole entry): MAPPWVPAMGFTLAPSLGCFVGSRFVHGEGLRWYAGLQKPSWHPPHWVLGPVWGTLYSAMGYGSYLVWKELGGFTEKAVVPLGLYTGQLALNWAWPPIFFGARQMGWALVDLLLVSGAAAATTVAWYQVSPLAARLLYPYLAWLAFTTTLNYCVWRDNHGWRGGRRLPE

As to `COc1cccc(NCC(F)Cn2c3ccc(Br)cc3c3cc(Br)ccc32)n1` (racemic), the t1/2 in series [1] is 1.35 h; in series [10] it was above 4 h; in series [17], 1.95 h; in series [21] it was 0.817 h; in series [23] it was 0.75 h; in series [24], above 4 h. The outcome in series [2], in series [3], in series [6], in series [12] and in series [25] was Active. Also, the Activity entry is “Non-toxic” in series [4], “Non-toxic” in [13], 85% in series [22] and “Non-toxic” in series [29]. In addition, the AUC in series [5] was determined as 319 µg·min/g; in series [8] it was 671 µg·min/g; in [19] it was 388 µg·min/g; in series [20], 189 µg·min/g. Moreover, the F in series [7] is reported as 28%; in series [14], 66%; in series [15] it was 29%; in series [18], 48%; in [26], 38%; in [27], 90%. Further, the half-life is above 24 h in [9], 7.4 h in series [11], 15 h in [16] and 9.6 h in series [28].

Turning to `[N-]=[N+]=NCC(F)Cn1c2ccc(Br)cc2c2cc(Br)ccc21` (centres undefined), the outcome in [6] was inactive.

In the case of `NCC(F)Cn1c2ccc(Br)cc2c2cc(Br)ccc21` (centres undefined), in series [6], the outcome was Active.

With `COc1cccc(NCC(F)Cn2c3ccc(Br)cc3c3cc(Br)ccc32)c1` (centres undefined), the Activity entry in series [30] is “Non-toxic”; in series [32] it was “Non-toxic”; in series [33] it was “Non-toxic”; in series [22], 75%. The outcome in series [6] and in [34] was Active. This compound also yielded a 50% inhibitory concentration (IC50) in [31] of 2000 nM.

Turning to `OC(CNc1ccccc1)Cn1c2ccc(Br)cc2c2cc(Br)ccc21` (centres undefined), the outcome in series [6] was Active.
